# The source made the active and inactive calls. The rule behind the calls is not given here.
# Legend:
# [1] = Displacement of [125I]IMPY from amyloid beta (1-42) after 2 hrs by gamma counting
# How it was run: (§1)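 Competition binding against [125I]IMPY on aggregated Aβ1-42, with inhibition curves built from the test ligand displacing the radioligand.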
# [2] = target: Amyloid-beta precursor protein (Homo sapiens) (UniProt P05067); assay: Binding affinity to amyloid beta (1-42) plaque in brain of patient with Alzheimer's disease at 185 KBq/100ul after 1 hr by immunofluorescence staining method; format: tissue-based; details: tested as the 125I-labelled form
# How it was run: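 In vitro autoradiography with the 125I-labelled ligand on brain sections from an Alzheimer's disease patient. Plaque presence and distribution were confirmed by immunohistochemical staining with a monoclonal Aβ antibody.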
# Mus musculus = species on record: Mus musculus; assay: Binding affinity to amyloid beta plaque in APP/PS1 transgenic C57BL/6 mouse brain cortex at 185 KBq/100 ul after 1 hr by thioflavin S-fluorescence staining method; format: tissue-based; details: C57BL6, tested as the 125I-labelled form
# [3] = Binding affinity to amyloid beta (1-42) after 2 hrs by gamma counting; how it was run: as §1
# Blood [4] = assay: Biodistribution in ddY mouse blood at 37 KBq/100 ul, iv after 2 mins by gamma counting; format: ADME, organism-based; details: in vivo
# How it was run: (§2)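 Normal ddY mice got an iv injection of the 125I-labelled ligand (no carrier added, radiochemical purity >98%). Organs were collected at 2, 30, 60 and 120 min. Activity is given as % injected dose per gram; stomach is given as % injected dose per organ. Values are the average of five mice ± standard deviation.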
# Blood [5] = assay: Biodistribution in ddY mouse blood at 37 KBq/100 ul, iv after 30 mins by gamma counting; format: ADME, organism-based; details: in vivo, 0.5 h; how it was run: as §2
# Blood [6] = assay: Biodistribution in ddY mouse blood at 37 KBq/100 ul, iv after 60 mins by gamma counting; format: ADME, organism-based; details: in vivo, 1 h; how it was run: as §2
# Blood [7] = assay: Biodistribution in ddY mouse blood at 37 KBq/100 ul, iv after 120 mins by gamma counting; format: ADME, organism-based; details: in vivo, 2 h; how it was run: as §2
# Brain [8] = assay: Biodistribution in ddY mouse brain at 37 KBq/100 ul, iv after 2 mins by gamma counting; format: ADME, organism-based; details: in vivo; how it was run: as §2
# Brain [9] = assay: Biodistribution in ddY mouse brain at 37 KBq/100 ul, iv after 30 mins by gamma counting; format: ADME, organism-based; details: in vivo, 0.5 h; how it was run: as §2
# Brain [10] = assay: Biodistribution in ddY mouse brain at 37 KBq/100 ul, iv after 60 mins by gamma counting; format: ADME, organism-based; details: in vivo, 1 h; how it was run: as §2
# Brain [11] = assay: Biodistribution in ddY mouse brain at 37 KBq/100 ul, iv after 120 mins by gamma counting; format: ADME, organism-based; details: in vivo, 2 h; how it was run: as §2
# Heart [12] = assay: Biodistribution in ddY mouse heart at 37 KBq/100 ul, iv after 2 mins by gamma counting; format: ADME, organism-based; details: in vivo; how it was run: as §2
# Heart [13] = assay: Biodistribution in ddY mouse heart at 37 KBq/100 ul, iv after 30 mins by gamma counting; format: ADME, organism-based; details: in vivo, 0.5 h; how it was run: as §2
# Heart [14] = assay: Biodistribution in ddY mouse heart at 37 KBq/100 ul, iv after 60 mins by gamma counting; format: ADME, organism-based; details: in vivo, 1 h; how it was run: as §2
# Heart [15] = assay: Biodistribution in ddY mouse heart at 37 KBq/100 ul, iv after 120 mins by gamma counting; format: ADME, organism-based; details: in vivo, 2 h; how it was run: as §2
# Liver [16] = assay: Biodistribution in ddY mouse liver at 37 KBq/100 ul, iv after 2 mins by gamma counting; format: ADME, organism-based; details: in vivo; how it was run: as §2
# Liver [17] = assay: Biodistribution in ddY mouse liver at 37 KBq/100 ul, iv after 30 mins by gamma counting; format: ADME, organism-based; details: in vivo, 0.5 h; how it was run: as §2
# Liver [18] = assay: Biodistribution in ddY mouse liver at 37 KBq/100 ul, iv after 60 mins by gamma counting; format: ADME, organism-based; details: in vivo, 1 h; how it was run: as §2
# Liver [19] = assay: Biodistribution in ddY mouse liver at 37 KBq/100 ul, iv after 120 mins by gamma counting; format: ADME, organism-based; details: in vivo, 2 h; how it was run: as §2
# Spleen [20] = assay: Biodistribution in ddY mouse spleen at 37 KBq/100 ul, iv after 2 mins by gamma counting; format: ADME, organism-based; details: in vivo; how it was run: as §2
# Spleen [21] = assay: Biodistribution in ddY mouse spleen at 37 KBq/100 ul, iv after 30 mins by gamma counting; format: ADME, organism-based; details: in vivo, 0.5 h; how it was run: as §2
# Spleen [22] = assay: Biodistribution in ddY mouse spleen at 37 KBq/100 ul, iv after 60 mins by gamma counting; format: ADME, organism-based; details: in vivo, 1 h; how it was run: as §2
# Spleen [23] = assay: Biodistribution in ddY mouse spleen at 37 KBq/100 ul, iv after 120 mins by gamma counting; format: ADME, organism-based; details: in vivo, 2 h; how it was run: as §2
# Lung [24] = assay: Biodistribution in ddY mouse lung at 37 KBq/100 ul, iv after 2 mins by gamma counting; format: ADME, organism-based; details: in vivo; how it was run: as §2
# Lung [25] = assay: Biodistribution in ddY mouse lung at 37 KBq/100 ul, iv after 30 mins by gamma counting; format: ADME, organism-based; details: in vivo, 0.5 h; how it was run: as §2
# Lung [26] = assay: Biodistribution in ddY mouse lung at 37 KBq/100 ul, iv after 60 mins by gamma counting; format: ADME, organism-based; details: in vivo, 1 h; how it was run: as §2
# Lung [27] = assay: Biodistribution in ddY mouse lung at 37 KBq/100 ul, iv after 120 mins by gamma counting; format: ADME, organism-based; details: in vivo, 2 h; how it was run: as §2
# Kidney [28] = assay: Biodistribution in ddY mouse kidney at 37 KBq/100 ul, iv after 2 mins by gamma counting; format: ADME, organism-based; details: in vivo; how it was run: as §2
# Kidney [29] = assay: Biodistribution in ddY mouse kidney at 37 KBq/100 ul, iv after 30 mins by gamma counting; format: ADME, organism-based; details: in vivo, 0.5 h; how it was run: as §2
# Kidney [30] = assay: Biodistribution in ddY mouse kidney at 37 KBq/100 ul, iv after 60 mins by gamma counting; format: ADME, organism-based; details: in vivo, 1 h; how it was run: as §2
# Kidney [31] = assay: Biodistribution in ddY mouse kidney at 37 KBq/100 ul, iv after 120 mins by gamma counting; format: ADME, organism-based; details: in vivo, 2 h; how it was run: as §2
# Stomach [32] = assay: Biodistribution in ddY mouse stomach assessed per organ at 37 KBq/100 ul, iv after 2 mins by gamma counting; format: ADME, organism-based; details: in vivo; how it was run: as §2
# Stomach [33] = assay: Biodistribution in ddY mouse stomach assessed per organ at 37 KBq/100 ul, iv after 30 mins by gamma counting; format: ADME, organism-based; details: in vivo, 0.5 h; how it was run: as §2
# Stomach [34] = assay: Biodistribution in ddY mouse stomach assessed per organ at 37 KBq/100 ul, iv after 60 mins by gamma counting; format: ADME, organism-based; details: in vivo, 1 h; how it was run: as §2
# Stomach [35] = assay: Biodistribution in ddY mouse stomach assessed per organ at 37 KBq/100 ul, iv after 120 mins by gamma counting; format: ADME, organism-based; details: in vivo, 2 h; how it was run: as §2
# Intestine [36] = assay: Biodistribution in ddY mouse intestine at 37 KBq/100 ul, iv after 2 mins by gamma counting; format: ADME, organism-based; details: in vivo; how it was run: as §2
# Intestine [37] = assay: Biodistribution in ddY mouse intestine at 37 KBq/100 ul, iv after 30 mins by gamma counting; format: ADME, organism-based; details: in vivo, 0.5 h; how it was run: as §2
# Intestine [38] = assay: Biodistribution in ddY mouse intestine at 37 KBq/100 ul, iv after 60 mins by gamma counting; format: ADME, organism-based; details: in vivo, 1 h; how it was run: as §2
# Intestine [39] = assay: Biodistribution in ddY mouse intestine at 37 KBq/100 ul, iv after 120 mins by gamma counting; format: ADME, organism-based; details: in vivo, 2 h; how it was run: as §2
# Brain [40] = assay: Ratio of drug uptake after 2 mins to drug uptake in 120 mins in ddY mouse brain at 37 KBq/100 ul, iv; format: ADME, organism-based; details: in vivo
# How it was run: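 Brain uptake (% injected dose per gram) in normal ddY mice after iv injection of the 125I-labelled ligand. The value is the brain 2 min / brain 120 min ratio, from five mice per time point.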
# [41] = Lipophilicity, log D of the compound; format: physicochemical; details: octanol/water
# Sequence of Amyloid-beta precursor protein (Homo sapiens) (P05067 whole entry): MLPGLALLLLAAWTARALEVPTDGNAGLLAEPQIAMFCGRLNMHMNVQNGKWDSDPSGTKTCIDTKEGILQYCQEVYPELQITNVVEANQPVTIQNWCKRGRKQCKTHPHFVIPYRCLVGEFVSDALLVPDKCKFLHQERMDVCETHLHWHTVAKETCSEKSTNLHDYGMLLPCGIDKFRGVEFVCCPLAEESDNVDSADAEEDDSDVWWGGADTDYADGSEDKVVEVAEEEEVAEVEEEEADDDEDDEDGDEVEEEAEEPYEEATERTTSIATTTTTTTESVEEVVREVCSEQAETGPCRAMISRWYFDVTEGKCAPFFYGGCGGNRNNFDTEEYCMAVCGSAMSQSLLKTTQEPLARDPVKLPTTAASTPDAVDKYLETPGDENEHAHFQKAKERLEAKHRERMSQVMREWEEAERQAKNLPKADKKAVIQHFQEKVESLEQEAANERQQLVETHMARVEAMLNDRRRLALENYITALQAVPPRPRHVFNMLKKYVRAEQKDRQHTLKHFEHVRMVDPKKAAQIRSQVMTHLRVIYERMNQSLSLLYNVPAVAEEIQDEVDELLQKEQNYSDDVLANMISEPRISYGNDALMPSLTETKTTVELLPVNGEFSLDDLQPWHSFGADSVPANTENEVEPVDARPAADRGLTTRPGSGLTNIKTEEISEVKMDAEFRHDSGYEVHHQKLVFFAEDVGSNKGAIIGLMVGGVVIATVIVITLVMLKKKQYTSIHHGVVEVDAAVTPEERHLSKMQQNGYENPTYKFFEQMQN
compound,measurement,setting,value
CNc1ccc(-c2ccc3cc(OCCOCCOCCF)ccc3c2)cc1,Ki,[1],3 nM
CN(C)c1ccc(-c2cnc3cc(I)ccc3n2)cc1,Ki,[1],4.1 nM
same,Activity,[2],Active
same,Activity,Mus musculus,Active
CNc1ccc2cc(-c3ccc(OCCOCCOCCF)cc3)ccc2c1,Ki,[1],1.6 nM
Nc1ccc(-c2cnc3cc(I)ccc3n2)cc1,Ki,[1],10.7 nM
CN(C)c1ccc(-c2cn3cc([123I])ccc3n2)cc1,Kd,[3],0.43 nM
CN(C)c1ccc(-c2cnc3cc([125I])ccc3n2)cc1,Drug uptake,Blood [4],4.71 % ID/g
same,Drug uptake,Blood [5],2.88 % ID/g
same,Drug uptake,Blood [6],2.98 % ID/g
same,Drug uptake,Blood [7],1.88 % ID/g
same,Drug uptake,Brain [8],6.03 % ID/g
same,Drug uptake,Brain [9],5.21 % ID/g
same,Drug uptake,Brain [10],2.91 % ID/g
same,Drug uptake,Brain [11],1.12 % ID/g
same,Drug uptake,Heart [12],14.91 % ID/g
same,Drug uptake,Heart [13],2.53 % ID/g
same,Drug uptake,Heart [14],2.17 % ID/g
same,Drug uptake,Heart [15],1.22 % ID/g
same,Drug uptake,Liver [16],30.49 % ID/g
same,Drug uptake,Liver [17],15.73 % ID/g
same,Drug uptake,Liver [18],12.5 % ID/g
same,Drug uptake,Liver [19],7.53 % ID/g
same,Drug uptake,Spleen [20],5.69 % ID/g
same,Drug uptake,Spleen [21],2.82 % ID/g
same,Drug uptake,Spleen [22],2.22 % ID/g
same,Drug uptake,Spleen [23],1.17 % ID/g
same,Drug uptake,Lung [24],14.53 % ID/g
same,Drug uptake,Lung [25],3.99 % ID/g
same,Drug uptake,Lung [26],3.53 % ID/g
same,Drug uptake,Lung [27],1.95 % ID/g
same,Drug uptake,Kidney [28],19.67 % ID/g
same,Drug uptake,Kidney [29],8.76 % ID/g
same,Drug uptake,Kidney [30],6.68 % ID/g
same,Drug uptake,Kidney [31],3.96 % ID/g
same,Drug uptake,Stomach [32],2.06 %ID
same,Drug uptake,Stomach [33],3.28 %ID
same,Drug uptake,Stomach [34],5.39 %ID
same,Drug uptake,Stomach [35],8.62 %ID
same,Drug uptake,Intestine [36],3.43 % ID/g
same,Drug uptake,Intestine [37],18.62 % ID/g
same,Drug uptake,Intestine [38],22.5 % ID/g
same,Drug uptake,Intestine [39],16.93 % ID/g
same,Ratio,Brain [40],5.38
same,logD,[41],4.02
CN(C)c1ccc(-c2cnc3cc(Br)ccc3n2)cc1,Ki,[1],2.6 nM
CNc1ccc(-c2cnc3cc(I)ccc3n2)cc1,Ki,[1],7.7 nM
